Consider 5 compounds from PMC10016935 (RSC Advances, 2023).

One may read the EC50 as the concentration needed to bring the measured effect to its halfway point. As usually defined, the CC50 is the concentration giving 50% cytotoxicity.

SMILES strings stand for the structures. Read-outs that look alike come from different tables or passages of the source.

Data set [1] deals with HSV-1. As to conditions: read-out: EC50 HSV-1; cell-based antiviral activity; cited from earlier work.
Data set [2] relates to mutant of HSV-1 resistant to acyclovir (TK−). Briefly: Replication inhibition of acyclovir-resistant HSV-1 mutant. The format is cell-based, herpes simplex virus-1. The note with it: Fig. 2C.
For data set [3], the system named is HSV-1. Briefly: HSV replication inhibition assay, HSV-1 in Vero cells. The note with it: for EC50: read-out: HSV-1 EC50 (μM) ± SD; for Selectivity CC50/EC50: Vero CC50 / HSV-1 EC50. The format is cell-based, herpes simplex virus-1. In short, it runs like this:
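Confluent Vero monolayers (24-well) got compound in PBS with 2% newborn calf serum and 2 mM L-glutamine, in duplicate, plus clinical-isolate virus at 2 × 10^4 PFU per well, for 1 h at 37 °C. Washed, then compound in DMEM for 24 h. Non-toxic wells (phase-contrast check) were titred by plaque assay (methanol, Giemsa). EC50 used serial dilutions in 96-well format, three-parameter fit, bottom zero.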

In a further data set the test system is HSV-2. The note with it: read-out: EC50 HSV-2; cell-based antiviral activity; cited from earlier work.
A further data set can be described thus: Cytotoxicity assay. The format is cell-based. As to conditions: African green monkey, Vero cells. In short, it runs like this: (§1)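 Vero cells in 96-well plates in DMEM with 3% bovine growth serum and 3% newborn calf serum. Serial compound dilutions in medium with 1% DMSO were added 24 h after plating, in duplicate. After 24 or 48 h, MTS was added for 90 min and A490 read. CC50 came from a four-parameter variable-slope fit with bottom fixed at zero.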

In another data set the test system is Vero cells. The data set is described as follows: Cytotoxicity assay. The format is cell-based. The note with it: read-out: Vero CC50 (μM) ± SD, 48 h, MTS, 2 to 4 independent runs. In short, it runs like this:
as §1

For the compound `Nc1nc2c(ncn2COCCO)c(=O)[nH]1` [acyclovir], the EC50 is 170 nM in the data set with HSV-1 [1] and 1400 nM in the data set with HSV-2. In data set [2], the “inhibition of ACV-resistant HSV-1” value is reported as “inhibited only the wild-type virus”. The “inhibition of wild-type HSV-1” value in the data set on HSV-1 [3] (wild-type virus, Fig. 2C) is on record as “inhibited only the wild-type virus”.

In turn, `Cc1cc(O)c(=O)c(O)cc1C(=O)N1CCC2(CC1)C1CC3CC(C1)CC2C3` [compound 66, 2,7-Dihydroxy-4-methyl-5-(spiro[adamantane-2,4′-piperidine]-1′-carbonyl)cyclohepta-2,4,6-trien-1-one] returned a CC50 at 48 h in “Cytotoxicity assay” of 23700 ± 3800 nM. Further, the EC50 with HSV-1 [3] (Human alphaherpesvirus 1, Vero) worked out at 0.296 ± 0.054 µM.

As for `Cc1cc(O)c(=O)c(O)cc1C(=O)NCC1(c2ccc(C(C)C)cc2)CCCC1` [compound 65, Dihydroxy-N-((1-(4-isopropylphenyl)cyclopentyl)methyl)-2-methyl-5-oxocyclohepta-1,3,6-triene-1-carboxamide], the CC50 in the data set with Vero cells amounted to 92.5 ± 7.5 µM. The “Selectivity CC50/EC50” value in the data set on HSV-1 [3] is reported as 302. For the same compound, the EC50 in the data set with HSV-1 [3] (Vero cells, 3 to 4 independent runs) came to 0.306 ± 0.016 µM.

In “Cytotoxicity assay”, `Cc1cc(O)c(=O)c(O)cc1C(=O)Nc1ccc2ccc3cccc4ccc1c2c34` [compound 63, 4,6-Dihydroxy-2-methyl-5-oxo-N-(pyren-1-yl)cyclohepta-1,3,6-triene-1-carboxamide] came in with a CC50 at 48 h of 74200 ± 8700 nM. Besides, the EC50 with HSV-1 [3] (Human alphaherpesvirus 1, Vero) came out at 0.244 ± 0.097 µM.

The compound `Cc1cc(O)c(=O)c(O)cc1C(=O)N1CCc2cc(C3CCCCC3)ccc2C1` [compound 64, 4-(6-Cyclohexyl-1,2,3,4-tetrahydroisoquinoline-2-carbonyl)-2,7-dihydroxy-5-methylcyclohepta-2,4,6-trien-1-one] returned a CC50 at 48 h in the data set “Cytotoxicity assay” of 75700 ± 5300 nM. The EC50 in the data set on HSV-1 [3] (Human alphaherpesvirus 1, Vero) came out at 0.072 ± 0.021 µM. The “Selectivity CC50/EC50” value with HSV-1 [3] (listed as C00065) amounted to 1050.
